Laboratory results: paper PMC3379667 (Diabetes, 2012)
No end group written: not given here.

Assays:
[1] = Plasma IR-GIP and IR-xenin levels during and after peptide infusion; assay type: in vivo; details: human, iv, 4 pmol ⋅ kg^−1 ⋅ min^−1
Procedure, shortened: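 Peptides were infused IV at 4 pmol·kg−1·min−1 in saline with 1% albumin during the graded glucose infusion. Plasma IR-GIP was measured by total-GIP ELISA and IR-xenin by an in-house ELISA. IR-xenin half-life came from levels sampled after infusions stopped (n = 6).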

[2] = system: humans with NGT, IGT, or T2DM; test: Symptomatic effects of peptide infusions; assay type: in vivo, human; details: all three groups; for subjects with mild diarrhea and/or loose stools: within several hours of the infusion
[3] = system: healthy humans; details: intravenous infusion of neurotensin alone; cited from earlier work
[4] = system: humans with NGT, IGT, or T2DM; test: Graded glucose infusion; assay type: in vivo, human; details: for increase of ISR iAUC during the first 40 min compared with albumin: P ≤0.0005; for increase of 240-min ISR iAUC/glucose iAUC compared with albumin: P ≤0.007 vs. albumin
Procedure, shortened: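 Subjects fasted 10 h. Arterialized venous blood was drawn from a hand heated to 50–55°C. Glucose ≥120 mg/dL was lowered to 100–120 mg/dL with IV insulin (∼0.01 units/kg every 30 min), then held stable 20 min. Four blinded 240-min GGIs ≥2 weeks apart gave IV peptide or albumin (peptides 4 pmol·kg−1·min−1 in saline/1% albumin). Glucose measured by glucose oxidase; C-peptide by chemiluminescent immunometric assay; ISR by stochastic deconvolution; iAUCs; mixed-effects models, one-tailed t tests.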

[5] = system: healthy individuals and persons with T2DM; details: iv infusion 4 pmol/kg/min, cited from earlier work

half-life [1] [min]	subjects with mild diarrhea and/or loose stools [2] [%]	Molecule	increase of resting heart rate [2]	reduction of mean arterial blood pressure [2]	change in blood pressure or plasma levels of glucose, insulin, or glucagon [3]	ISR iAUC during the first 40 min of the GGI ([4]; subjects with IGT, G+X vs GIP alone P = 0.002)	increase of ISR iAUC during the first 40 min compared with albumin ([4]; subjects with IGT) [fold]	increase of 240-min ISR iAUC/glucose iAUC compared with albumin ([4]; subjects with IGT) [fold]	time of peak early insulin secretory response (ISR) ([4]; subjects with IGT, time into the infusions) [min]	ISR iAUC during the first 40 min of the GGI ([4]; subjects with NGT, G+X vs GIP alone P = 0.048)	increase of ISR iAUC during the first 40 min compared with albumin ([4]; subjects with NGT) [fold]	increase of 240-min ISR iAUC/glucose iAUC compared with albumin ([4]; subjects with NGT) [fold]	time of peak early insulin secretory response (ISR) ([4]; subjects with NGT, time into the GGI) [min]	ISR iAUC during the first 40 min of the GGI ([4]; subjects with T2DM, G+X vs GIP alone P = 0.18)	increase of ISR iAUC during the first 40 min compared with albumin ([4]; subjects with T2DM) [fold]	increase of 240-min ISR iAUC/glucose iAUC compared with albumin ([4]; subjects with T2DM) [fold]	increase of insulin release during a hyperglycemic clamp ([5]; healthy individuals)	effect on insulin release during a hyperglycemic clamp ([5]; persons with T2DM)
2.5 ± 0.3	21	MLTKFETKSARVKGLSFHPKRPWIL [xenin-25, Xenin-25]	no effect	no effect														
		neurotensin			no significant change													
	14	CC[C@H](C)[C@H](NC(=O)[C@H](CO)NC(=O)[C@H](Cc1ccc(O)cc1)NC(=O)[C@H](CC(=O)O)NC(=O)[C@H](CO)NC(=O)[C@@H](NC(=O)[C@H](Cc1ccccc1)NC(=O)[C@@H](NC(=O)CNC(=O)[C@H](CCC(=O)O)NC(=O)[C@H](C)NC(=O)[C@@H](N)Cc1ccc(O)cc1)[C@@H](C)O)[C@@H](C)CC)C(=O)N[C@@H](C)C(=O)N[C@@H](CCSC)C(=O)N[C@@H](CC(=O)O)C(=O)N[C@@H](CCCCN)C(=O)N[C@H](C(=O)N[C@@H](Cc1c[nH]cn1)C(=O)N[C@@H](CCC(N)=O)C(=O)N[C@@H](CCC(N)=O)C(=O)N[C@@H](CC(=O)O)C(=O)N[C@@H](Cc1ccccc1)C(=O)N[C@H](C(=O)N[C@@H](CC(N)=O)C(=O)N[C@@H](Cc1c[nH]c2ccccc12)C(=O)N[C@@H](CC(C)C)C(=O)N[C@@H](CC(C)C)C(=O)N[C@@H](C)C(=O)N[C@@H](CCC(N)=O)C(=O)N[C@@H](CCCCN)C(=O)NCC(=O)N[C@@H](CCCCN)C(=O)N[C@@H](CCCCN)C(=O)N[C@@H](CC(N)=O)C(=O)N[C@@H](CC(=O)O)C(=O)N[C@@H](Cc1c[nH]c2ccccc12)C(=O)N[C@@H](CCCCN)C(=O)N[C@@H](Cc1c[nH]cn1)C(=O)N[C@@H](CC(N)=O)C(=O)N[C@H](C(=O)N[C@H](C(=O)N[C@@H](CCC(N)=O)C(=O)O)[C@@H](C)O)[C@@H](C)CC)C(C)C)[C@@H](C)CC [GIP, glucose-dependent insulinotropic polypeptide]	~8 bpm	10–15 mmHg		10,016 ± 1,524 pmol insulin secreted/40 min	6.1	1.5	20	7,998 ± 1,263 pmol insulin secreted/40 min	4.6	1.7	≤ 10	10,062 ± 2,290 pmol insulin secreted/40 min	8.7	1.9	approximately fourfold	ineffective
